From ChEMBL document CHEMBL4477235, “Evolution of a Novel, Orally Bioavailable Series of PI3Kδ Inhibitors from an Inhaled Lead for the Treatment of Respiratory Disease” (J Med Chem, 2016)
pIC50: −log10 of the molar value. In brackets after ≈: the same amount, converted by molar mass. Activity calls are given as the source filed them. No cut-off for these calls is given here.

How the values were obtained:
Sphingosine kinase 2 = Sphingosine kinase 2 (Homo sapiens, UniProt Q9NRA0); experiment: Inhibition of SPHK2 (unknown origin)
[1] = target: Inhibitor of nuclear factor kappa-B kinase subunit alpha (Homo sapiens, UniProt O15111); experiment: Inhibition of IKK1 (unknown origin)
Inhibitor of nuclear factor kappa-B kinase subunit alpha, sequence (O15111 whole entry): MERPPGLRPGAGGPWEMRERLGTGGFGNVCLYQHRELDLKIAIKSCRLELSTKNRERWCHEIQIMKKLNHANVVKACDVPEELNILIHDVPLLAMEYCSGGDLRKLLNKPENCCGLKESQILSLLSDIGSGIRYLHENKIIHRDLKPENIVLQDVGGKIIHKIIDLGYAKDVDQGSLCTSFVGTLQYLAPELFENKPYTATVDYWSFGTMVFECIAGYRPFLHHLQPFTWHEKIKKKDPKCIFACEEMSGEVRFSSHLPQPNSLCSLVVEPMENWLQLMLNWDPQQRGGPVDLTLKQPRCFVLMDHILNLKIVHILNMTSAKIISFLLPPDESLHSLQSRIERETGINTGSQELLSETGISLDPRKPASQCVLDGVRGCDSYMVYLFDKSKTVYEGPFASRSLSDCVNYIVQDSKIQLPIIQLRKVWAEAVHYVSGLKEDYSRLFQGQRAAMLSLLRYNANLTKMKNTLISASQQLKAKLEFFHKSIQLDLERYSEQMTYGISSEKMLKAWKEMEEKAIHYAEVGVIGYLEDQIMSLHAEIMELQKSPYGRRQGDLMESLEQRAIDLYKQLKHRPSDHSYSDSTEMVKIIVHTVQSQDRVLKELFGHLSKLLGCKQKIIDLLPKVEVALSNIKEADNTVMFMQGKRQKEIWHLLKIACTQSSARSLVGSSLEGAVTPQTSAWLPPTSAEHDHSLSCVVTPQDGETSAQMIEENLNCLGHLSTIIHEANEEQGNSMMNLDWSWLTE

Rattus norvegicus = experiment: Anti-inflammatory activity in Brown Norway rat acute OVA model of TH2-driven lung inflammation assessed as protection against eosinophil recruitment in bronchoalveolar lavage fluid at 3 mg/kg, po pretreated for 30 mins followed by OVA challenge by DAPI staining based flow cytometry; format: functional, organism-based
Summary of the method: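 Male Brown Norway rats (250–300 g) sensitized i.p. with 10 μg OVA plus 20 mg Al(OH)₃ on days 1 and 7. Oral compound given 30 min before intratracheal OVA challenge on day 21 or 28, under isoflurane. BAL taken 48 h post-challenge. Leucocytes counted by flow cytometry, gated on FSC/SSC, with DAPI+ dead cells excluded.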

[2] = Half life in Brown Norway rat acute OVA model of TH2-driven lung inflammation at 3 mg/kg, po pretreated for 30 mins followed by OVA challenge; format: ADME, organism-based; details: in vivo
[3] = target: Inhibitor of nuclear factor kappa-B kinase subunit beta (Homo sapiens, UniProt O14920); experiment: Inhibition of IKK2 (unknown origin)
Inhibitor of nuclear factor kappa-B kinase subunit beta, sequence (O14920 whole entry): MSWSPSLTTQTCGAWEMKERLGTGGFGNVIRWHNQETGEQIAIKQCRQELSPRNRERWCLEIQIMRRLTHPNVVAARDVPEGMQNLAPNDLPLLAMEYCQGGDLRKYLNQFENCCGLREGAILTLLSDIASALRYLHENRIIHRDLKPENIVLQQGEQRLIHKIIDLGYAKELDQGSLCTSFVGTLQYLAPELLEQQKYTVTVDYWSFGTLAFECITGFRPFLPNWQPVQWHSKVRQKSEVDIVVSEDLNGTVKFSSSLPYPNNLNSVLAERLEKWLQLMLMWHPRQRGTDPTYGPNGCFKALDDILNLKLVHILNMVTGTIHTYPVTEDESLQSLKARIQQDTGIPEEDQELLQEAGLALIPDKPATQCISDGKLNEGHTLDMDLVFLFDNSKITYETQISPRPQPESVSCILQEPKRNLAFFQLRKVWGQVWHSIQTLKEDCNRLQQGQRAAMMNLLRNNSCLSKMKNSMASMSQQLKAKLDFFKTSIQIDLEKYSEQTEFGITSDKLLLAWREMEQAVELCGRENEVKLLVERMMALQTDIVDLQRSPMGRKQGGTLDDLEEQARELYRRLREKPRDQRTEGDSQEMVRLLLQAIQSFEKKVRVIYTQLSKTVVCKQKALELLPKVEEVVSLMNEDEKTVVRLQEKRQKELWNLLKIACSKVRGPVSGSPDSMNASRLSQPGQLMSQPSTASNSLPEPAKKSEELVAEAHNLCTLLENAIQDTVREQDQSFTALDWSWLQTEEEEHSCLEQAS

Homo sapiens [4] = organism: Homo sapiens; experiment: Selectivity ratio of IC50 for PI3Kalpha (unknown origin) to IC50 for PI3Kdelta (unknown origin)
Summary of the method: (§1)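 Ratio of each isoform's HTRF IC50 to the PI3Kδ HTRF IC50. Enzymes were preincubated 15 min with 4-fold compound dilutions in HEPES pH 7.0, MgCl2, DTT buffer. […] PIP2 was 5 µM for δ and 8 µM for α/β/γ. 60 min reaction, then EDTA quench with GRP-1 PH domain/APC/Eu detection. Four-parameter fit.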

[5] = target: Phosphatidylinositol 4-kinase beta (Homo sapiens, UniProt Q9UBF8); experiment: Inhibition of PIK4B (unknown origin)
Phosphatidylinositol 4-kinase beta, sequence (Q9UBF8 whole entry): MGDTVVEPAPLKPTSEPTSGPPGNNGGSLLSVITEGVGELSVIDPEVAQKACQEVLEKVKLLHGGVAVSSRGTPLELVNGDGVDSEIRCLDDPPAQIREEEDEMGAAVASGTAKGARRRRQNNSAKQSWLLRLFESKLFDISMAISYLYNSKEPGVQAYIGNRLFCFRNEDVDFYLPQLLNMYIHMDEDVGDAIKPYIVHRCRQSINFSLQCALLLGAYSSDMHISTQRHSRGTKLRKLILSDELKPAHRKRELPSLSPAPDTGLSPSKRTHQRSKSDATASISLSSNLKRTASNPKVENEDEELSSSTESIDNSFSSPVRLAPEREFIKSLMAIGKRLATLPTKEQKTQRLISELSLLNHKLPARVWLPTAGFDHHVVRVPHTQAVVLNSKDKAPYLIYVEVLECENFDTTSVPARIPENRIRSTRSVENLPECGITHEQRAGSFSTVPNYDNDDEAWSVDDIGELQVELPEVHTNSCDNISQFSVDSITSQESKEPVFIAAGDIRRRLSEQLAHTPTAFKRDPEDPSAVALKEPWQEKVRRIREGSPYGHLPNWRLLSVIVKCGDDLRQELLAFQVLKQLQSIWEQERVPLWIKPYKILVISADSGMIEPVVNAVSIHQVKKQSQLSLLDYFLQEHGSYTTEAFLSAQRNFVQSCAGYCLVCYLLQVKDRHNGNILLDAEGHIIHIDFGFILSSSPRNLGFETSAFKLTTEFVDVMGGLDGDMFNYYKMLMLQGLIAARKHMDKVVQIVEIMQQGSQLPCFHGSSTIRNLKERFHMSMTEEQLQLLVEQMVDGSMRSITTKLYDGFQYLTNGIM

Sphingosine kinase 1 = Sphingosine kinase 1 (Homo sapiens, UniProt Q9NYA1); experiment: Inhibition of SPHK1 (unknown origin)
Sphingosine kinase 1, sequence (Q9NYA1 whole entry): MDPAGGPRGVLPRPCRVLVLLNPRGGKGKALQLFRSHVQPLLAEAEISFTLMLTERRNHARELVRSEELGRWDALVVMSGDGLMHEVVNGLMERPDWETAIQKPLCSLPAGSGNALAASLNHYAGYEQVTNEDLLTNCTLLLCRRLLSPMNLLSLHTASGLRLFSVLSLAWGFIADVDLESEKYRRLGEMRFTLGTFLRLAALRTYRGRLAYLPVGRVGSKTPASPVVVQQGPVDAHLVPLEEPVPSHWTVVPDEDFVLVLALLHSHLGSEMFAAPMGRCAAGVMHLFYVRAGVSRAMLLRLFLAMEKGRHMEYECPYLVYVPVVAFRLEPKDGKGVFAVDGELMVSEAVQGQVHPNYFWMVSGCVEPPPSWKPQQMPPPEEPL

[6] = Clearance in Sprague-Dawley rat at 1 mg/kg, iv measured up to 7 hrs by LC-MS/MS analysis relative to liver blood flow; format: ADME, organism-based; details: in vivo
Summary of the method: (§2)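 Male Sprague Dawley rats (n = 2/route), intravenous dose as a solution in DMSO/PEG200/water (5:45:50 v/v/v) at 2 mL/kg. Serial tail-vein blood sampling over 0–7 h. LC–MS/MS quantification of parent. Noncompartmental analysis.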

Albumin = Albumin (Homo sapiens, UniProt P02768); experiment: Binding affinity to human serum albumin by HPLC analysis; format: ADME; details: read-out: PB (converted)
Albumin, sequence (P02768 whole entry): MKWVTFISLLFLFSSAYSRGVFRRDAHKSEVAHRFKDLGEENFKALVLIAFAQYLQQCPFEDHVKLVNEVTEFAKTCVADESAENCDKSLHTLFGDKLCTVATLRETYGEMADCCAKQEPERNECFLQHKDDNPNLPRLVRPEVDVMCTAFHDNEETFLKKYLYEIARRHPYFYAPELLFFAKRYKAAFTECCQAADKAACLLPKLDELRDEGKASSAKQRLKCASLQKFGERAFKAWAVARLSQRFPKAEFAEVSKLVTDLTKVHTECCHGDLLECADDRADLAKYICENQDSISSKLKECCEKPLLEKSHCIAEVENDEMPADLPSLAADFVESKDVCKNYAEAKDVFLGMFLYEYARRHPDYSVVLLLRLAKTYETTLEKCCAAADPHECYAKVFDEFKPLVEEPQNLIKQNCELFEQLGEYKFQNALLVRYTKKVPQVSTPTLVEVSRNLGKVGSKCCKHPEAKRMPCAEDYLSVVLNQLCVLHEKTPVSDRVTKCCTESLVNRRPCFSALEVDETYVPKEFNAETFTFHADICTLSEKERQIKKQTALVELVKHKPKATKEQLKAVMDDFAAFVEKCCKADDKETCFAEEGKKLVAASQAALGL

[7] = target: Tyrosine-protein kinase SYK (Homo sapiens, UniProt P43405); experiment: Inhibition of SYK (unknown origin)
[8] = Half life in Sprague-Dawley rat at 1 mg/kg, iv by LC-MS/MS analysis; format: ADME, organism-based; details: in vivo; summary of the method: as §2
Choline kinase alpha = Choline kinase alpha (Homo sapiens, UniProt P35790); experiment: Inhibition of choline kinase alpha (unknown origin)
Choline kinase alpha, sequence (P35790 whole entry): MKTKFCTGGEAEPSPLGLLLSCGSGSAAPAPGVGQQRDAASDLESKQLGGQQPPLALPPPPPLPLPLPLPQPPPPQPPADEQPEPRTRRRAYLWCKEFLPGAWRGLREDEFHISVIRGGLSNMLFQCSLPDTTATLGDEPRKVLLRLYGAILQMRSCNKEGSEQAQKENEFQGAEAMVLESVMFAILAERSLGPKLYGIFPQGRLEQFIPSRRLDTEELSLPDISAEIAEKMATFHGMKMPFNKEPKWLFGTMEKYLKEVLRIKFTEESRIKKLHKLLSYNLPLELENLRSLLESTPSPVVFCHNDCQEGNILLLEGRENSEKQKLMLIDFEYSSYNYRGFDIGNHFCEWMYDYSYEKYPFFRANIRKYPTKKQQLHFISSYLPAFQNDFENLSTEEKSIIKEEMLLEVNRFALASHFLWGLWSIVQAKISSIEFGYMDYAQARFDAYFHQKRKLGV

[9] = target: Mitogen-activated protein kinase kinase kinase 5 (Homo sapiens, UniProt Q99683); experiment: Inhibition of ASK1 (unknown origin)
[10] = target: T1, Phosphatidylinositol 4,5-bisphosphate 3-kinase catalytic subunit delta isoform (Homo sapiens, UniProt O00329)
T1 sequence (O00329 whole entry): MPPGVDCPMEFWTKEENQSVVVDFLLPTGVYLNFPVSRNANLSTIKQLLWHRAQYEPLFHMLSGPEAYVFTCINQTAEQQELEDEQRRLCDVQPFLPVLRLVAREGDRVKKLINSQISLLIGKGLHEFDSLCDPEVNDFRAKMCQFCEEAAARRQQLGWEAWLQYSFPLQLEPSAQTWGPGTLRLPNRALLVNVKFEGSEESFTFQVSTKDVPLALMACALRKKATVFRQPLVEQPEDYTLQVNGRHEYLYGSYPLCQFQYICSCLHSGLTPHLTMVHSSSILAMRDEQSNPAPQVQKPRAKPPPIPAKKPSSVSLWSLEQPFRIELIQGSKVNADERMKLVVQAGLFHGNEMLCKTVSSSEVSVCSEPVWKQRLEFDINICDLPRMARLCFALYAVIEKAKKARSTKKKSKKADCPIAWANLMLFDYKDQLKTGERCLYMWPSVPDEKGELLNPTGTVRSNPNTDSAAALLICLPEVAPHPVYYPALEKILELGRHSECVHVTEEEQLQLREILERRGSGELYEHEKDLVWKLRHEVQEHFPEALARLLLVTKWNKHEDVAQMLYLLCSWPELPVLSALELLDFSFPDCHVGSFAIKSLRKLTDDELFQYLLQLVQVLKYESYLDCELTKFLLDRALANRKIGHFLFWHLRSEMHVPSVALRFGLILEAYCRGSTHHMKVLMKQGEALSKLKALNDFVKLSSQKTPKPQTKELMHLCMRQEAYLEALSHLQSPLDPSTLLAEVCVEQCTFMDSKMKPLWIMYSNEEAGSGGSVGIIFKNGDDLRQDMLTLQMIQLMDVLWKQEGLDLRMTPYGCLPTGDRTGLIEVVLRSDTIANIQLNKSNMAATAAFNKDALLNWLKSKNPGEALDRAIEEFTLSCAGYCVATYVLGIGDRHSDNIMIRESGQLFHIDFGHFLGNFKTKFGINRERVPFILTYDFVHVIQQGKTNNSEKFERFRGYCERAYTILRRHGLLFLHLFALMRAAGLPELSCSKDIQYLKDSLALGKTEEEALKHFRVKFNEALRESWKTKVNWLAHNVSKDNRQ

[11] = Clearance in rat liver microsomes at 0.5 uM measured up to 30 mins by LC-MS/MS analysis; format: ADME, Microsome; details: 0.5 h
Summary of the method: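 Rat liver microsomes (0.5 mg protein/mL) prewarmed 10 min at 37 °C, started with NADPH regeneration system. Final compound 0.5 μM. Sampled at 0, 3, 6, 12 and 30 min into acetonitrile with internal standard. Peak area ratios by LC–MS/MS fitted to log-linear decline. Clearance scaled by protein concentration, incubation volume and 52.5 mg microsomal protein/g liver.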

[12] = Fraction unbound in Wistar Han rat at 1 mg/kg after 1 hr by HPLC analysis; format: ADME, organism-based; details: in vivo
Summary of the method: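 Unbound concentration at 1 h post-dose estimated by an internal algorithm from binding to HPLC columns coated with HSA and α-glycoprotein.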

[13] = Clearance in human liver microsomes at 0.5 uM measured up to 30 mins by LC-MS/MS analysis; format: ADME, Microsome; details: 0.5 h
Homo sapiens [14] = organism: Homo sapiens; experiment: Selectivity ratio of IC50 for PI3Kgamma (unknown origin) to IC50 for PI3Kdelta (unknown origin); summary of the method: as §1
[15] = Kinetic solubility in phosphate buffered saline at pH 7.4 after 1 hr by chemiluminescent nitrogen detection method; format: physicochemical; details: read-out: Kinetic_solubility
Summary of the method: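 The sample was then filtered, and the filtrate was quantified by calibrated flow-injection chemiluminescent nitrogen detection. Standard error was ±30 µM, and the upper limit was 500 µM from the 10 mM stock.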

[16] = target: Tyrosine-protein kinase JAK3 (Homo sapiens, UniProt P52333); experiment: Inhibition of JAK3 (unknown origin)
Tyrosine-protein kinase JAK3, sequence (P52333 whole entry): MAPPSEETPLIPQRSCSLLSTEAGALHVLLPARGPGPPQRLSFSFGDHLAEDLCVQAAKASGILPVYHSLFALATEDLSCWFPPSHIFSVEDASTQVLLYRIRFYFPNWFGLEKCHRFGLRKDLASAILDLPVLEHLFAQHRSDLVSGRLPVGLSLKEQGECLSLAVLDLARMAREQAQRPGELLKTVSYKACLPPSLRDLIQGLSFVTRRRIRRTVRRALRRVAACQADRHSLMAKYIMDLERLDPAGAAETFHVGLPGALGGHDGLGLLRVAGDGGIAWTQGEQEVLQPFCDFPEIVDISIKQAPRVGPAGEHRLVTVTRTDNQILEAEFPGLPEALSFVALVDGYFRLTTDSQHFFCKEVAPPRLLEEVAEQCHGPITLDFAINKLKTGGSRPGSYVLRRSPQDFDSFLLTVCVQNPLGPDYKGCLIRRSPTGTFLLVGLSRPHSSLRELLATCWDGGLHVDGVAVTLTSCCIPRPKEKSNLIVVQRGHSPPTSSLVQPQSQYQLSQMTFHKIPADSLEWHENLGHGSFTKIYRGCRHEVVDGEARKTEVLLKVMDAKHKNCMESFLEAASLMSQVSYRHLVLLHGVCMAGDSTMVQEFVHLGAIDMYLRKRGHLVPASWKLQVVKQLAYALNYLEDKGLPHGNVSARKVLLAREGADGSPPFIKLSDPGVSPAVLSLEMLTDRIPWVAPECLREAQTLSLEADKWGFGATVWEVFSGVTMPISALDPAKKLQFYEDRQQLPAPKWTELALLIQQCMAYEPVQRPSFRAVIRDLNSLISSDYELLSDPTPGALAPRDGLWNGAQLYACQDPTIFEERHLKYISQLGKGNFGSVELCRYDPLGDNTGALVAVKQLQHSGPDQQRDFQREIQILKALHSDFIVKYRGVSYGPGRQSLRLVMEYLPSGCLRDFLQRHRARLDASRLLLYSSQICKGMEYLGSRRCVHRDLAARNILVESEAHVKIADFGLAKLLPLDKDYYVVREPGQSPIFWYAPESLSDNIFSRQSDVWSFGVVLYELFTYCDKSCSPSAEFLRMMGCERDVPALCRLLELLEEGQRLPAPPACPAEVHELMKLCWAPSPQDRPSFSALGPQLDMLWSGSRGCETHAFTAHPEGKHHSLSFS

pIC50 (Sphingosine kinase 2): < 5.00
pIC50 [1]: < 5.00
half-life [2]: 10.6 h
pIC50 [3]: < 5.00
Ratio IC50 (Homo sapiens [4]): 25
pIC50 [5]: < 5.00
pIC50 (Sphingosine kinase 1): < 5.00
CL [6]: < 20%
fraction unbound (Albumin): 0.36
pIC50 [7]: < 5.00
half-life [8]: 1.3 h
pIC50 (Choline kinase alpha): < 5.00
pIC50 [9]: < 5.00
pIC50 [10]: 6.80
CLH [11]: < 0.5 mL/min/g
Drug uptake(free) [12]: 0.089 µM
CLH [13]: < 0.5 mL/min/g
Ratio IC50 (Homo sapiens [14]): 50
solubility kinetic at 1 h [15]: 185 µg/mL (≈ 400 µM)
pIC50 [16]: < 5.00
Structure (SMILES): COc1ncc(-c2cc3c(c(NC(=O)CN4CCOCC4)c2)COC3)cc1NS(C)(=O)=O
Activity (Rattus norvegicus): Active
